Data taken from ChEMBL document CHEMBL2440113, “Synthesis, radiofluorination, and in vivo evaluation of novel fluorinated and iodinated radiotracers for PET imaging and targeted radionuclide therapy of melanoma” (J Med Chem, 2013).

Experiments:
Stomach [1] = experiment: Biodistribution in stomach of C57BL/6J mouse harboring mouse B16-Bl6 cells at 9 to 12 MBq, iv after 3 hrs by PET analysis; type: ADME, organism-based; conditions: in vivo
In short: (§1)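 Ex vivo biodistribution. C57BL/6J mice bearing subcutaneous B16Bl6 tumours (3x10⁵ cells, shoulder), day 10 or 14, received [18F]tracer iv (9-12 MBq). They were killed by CO₂ at 1, 2 or 3 h. Tumours and organs were excised, weighed and gamma-counted. Results are decay-corrected % ID/g; ratios are tumour over tissue. n=3-6 per group; mean ± SD.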

Mus musculus [2] = experiment: Ratio of drug level in tumor to muscle in C57BL/6J mouse harboring mouse B16-Bl6 cells at 9 to 12 MBq, iv after 3 hrs by PET analysis; conditions: in vivo
Mus musculus [3] = experiment: Biodistribution in cecum of C57BL/6J mouse harboring mouse B16-Bl6 cells at 9 to 12 MBq, iv after 1 hr by PET analysis; type: ADME, organism-based, Caecum; conditions: in vivo
In short: (§2)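 Ex vivo dissection in B16Bl6-bearing C57BL/6J mice (3x10⁵ cells s.c. right shoulder), done at day 10 or 14 after implantation. The ¹⁸F tracer was given i.v. at 9-12 MBq. Mice were killed by CO₂ at 1, 2 or 3 h. Tumor, organs and tissues were excised, weighed and gamma-counted, then decay-corrected and expressed as %ID/g. n=3-6 per group; mean ± SD.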

[4] = Ratio of drug level in tumor to blood in C57BL/6J mouse harboring mouse B16-Bl6 cells at 9 to 12 MBq, iv after 3 hrs by PET analysis; type: ADME, organism-based; in short: as §1
Stomach [5] = experiment: Biodistribution in stomach of C57BL/6J mouse harboring mouse B16-Bl6 cells at 9 to 12 MBq, iv after 1 hr by PET analysis; type: ADME, organism-based; conditions: in vivo; in short: as §2
Kidney [6] = experiment: Biodistribution in kidney of C57BL/6J mouse harboring mouse B16-Bl6 cells at 9 to 12 MBq, iv after 2 hrs by PET analysis; type: ADME, organism-based; conditions: in vivo; in short: as §2
Mus musculus [7] = experiment: Biodistribution in eyes of C57BL/6J mouse harboring mouse B16-Bl6 cells at 9 to 12 MBq, iv after 1 hr by PET analysis; type: ADME, organism-based, Eye; conditions: in vivo; in short: as §2
Kidney [8] = experiment: Biodistribution in kidney of C57BL/6J mouse harboring mouse B16-Bl6 cells at 9 to 12 MBq, iv after 3 hrs by PET analysis; type: ADME, organism-based; conditions: in vivo; in short: as §2
Bone = experiment: Biodistribution in bone of C57BL/6J mouse harboring mouse B16-Bl6 cells at 8 to 12 MBq, iv after 1 hr by PET analysis; type: ADME, organism-based, Bone element; conditions: in vivo
In short: (§3)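 C57BL/6J mice were inoculated s.c. on the right shoulder with 3x10⁵ B16Bl6 cells in PBS under isoflurane, and imaged at day 10 or 14 (tumor volume 431.8 ± 154.3 mm³). The ¹⁸F tracer was given i.v. via tail vein, 8-12 MBq (methods: 9-12 MBq/0.15 mL). Under ketamine/xylazine i.p., a 25-min whole-body static PET scan ran at 1 h. ROI %ID/g = counts/g/min ÷ injected dose. n=2-8; mean ± SD.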

Muscle tissue = experiment: Biodistribution in muscle of C57BL/6J mouse harboring mouse B16-Bl6 cells at 9 to 12 MBq, iv after 2 hrs by PET analysis; type: ADME, organism-based; conditions: in vivo; in short: as §2
[9] = Stability of the compound in saline after 6 hrs; type: physicochemical; conditions: read-out: Stability
In short: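 Formulated radiotracer was kept in saline at room temperature; radiochemical purity was checked by analytical radio-HPLC over at least 6 h after preparation.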

Mus musculus [10] = experiment: Biodistribution in colon and feces of C57BL/6J mouse harboring mouse B16-Bl6 cells at 9 to 12 MBq, iv after 2 hrs by PET analysis; type: ADME, organism-based; conditions: in vivo; in short: as §2
Mus musculus [11] = experiment: Ratio of drug level in tumor to bone in C57BL/6J mouse harboring mouse B16-Bl6 cells at 9 to 12 MBq, iv after 2 hrs by PET analysis; conditions: in vivo
Mus musculus [12] = experiment: Biodistribution in tumor of C57BL/6J mouse harboring mouse B16-Bl6 cells at 9 to 12 MBq, iv after 2 hrs by PET analysis; type: ADME, organism-based, Neoplasm; conditions: in vivo; in short: as §1
Liver = experiment: Biodistribution in liver of C57BL/6J mouse harboring mouse B16-Bl6 cells at 9 to 12 MBq, iv after 1 hr by PET analysis; type: ADME, organism-based; conditions: in vivo; in short: as §2
Mus musculus [13] = experiment: Biodistribution in small intestine of C57BL/6J mouse harboring mouse B16-Bl6 cells at 9 to 12 MBq, iv after 2 hrs by PET analysis; type: ADME, organism-based; conditions: in vivo; in short: as §2
Zone of skin [14] = experiment: Biodistribution in skin of C57BL/6J mouse harboring mouse B16-Bl6 cells at 9 to 12 MBq, iv after 2 hrs by PET analysis; type: ADME, organism-based; conditions: in vivo; in short: as §2
Mus musculus [15] = experiment: Biodistribution in eyes of C57BL/6J mouse harboring mouse B16-Bl6 cells at 9 to 12 MBq, iv after 2 hrs by PET analysis; type: ADME, organism-based, Eye; conditions: in vivo; in short: as §2
[16] = Ratio of drug level in tumor to bone in C57BL/6J mouse harboring mouse B16-Bl6 cells at 8 to 12 MBq, iv after 1 hr by PET analysis; type: ADME, organism-based; conditions: in vivo
In short: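 Static whole-body PET at 1 h after tail-vein injection of [18F]tracer (9-12 MBq/0.15 mL) in C57BL/6J mice carrying subcutaneous B16Bl6 shoulder tumours (3x10⁵ cells), imaged day 10 or 14. Mice under ketamine/xylazine ip. 25 min acquisition, OSEM reconstruction. ROI % ID/g = counts/g/min ÷ injected dose; ratios = tumour % ID/g ÷ organ % ID/g. n=2-8; mean ± SD.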

Lung [17] = experiment: Biodistribution in lung of C57BL/6J mouse harboring mouse B16-Bl6 cells at 9 to 12 MBq, iv after 1 hr by PET analysis; type: ADME, organism-based; conditions: in vivo; in short: as §2
Blood [18] = experiment: Biodistribution in blood of C57BL/6J mouse harboring mouse B16-Bl6 cells at 9 to 12 MBq, iv after 2 hrs by PET analysis; type: ADME, organism-based; conditions: in vivo; in short: as §2
Zone of skin [19] = experiment: Biodistribution in skin of C57BL/6J mouse harboring mouse B16-Bl6 cells at 9 to 12 MBq, iv after 1 hr by PET analysis; type: ADME, organism-based; conditions: in vivo; in short: as §2
Stomach [20] = experiment: Biodistribution in stomach of C57BL/6J mouse harboring mouse B16-Bl6 cells at 9 to 12 MBq, iv after 2 hrs by PET analysis; type: ADME, organism-based; conditions: in vivo; in short: as §2
Mus musculus [21] = experiment: Biodistribution in eye of C57BL/6J mouse harboring mouse B16-Bl6 cells at 8 to 12 MBq, iv after 1 hr by PET analysis; type: ADME, organism-based; conditions: in vivo; in short: as §3
Blood [22] = experiment: Biodistribution in blood of C57BL/6J mouse harboring mouse B16-Bl6 cells at 9 to 12 MBq, iv after 1 hr by PET analysis; type: ADME, organism-based; conditions: in vivo; in short: as §2
[23] = Ratio of drug level in tumor to blood in C57BL/6J mouse harboring mouse B16-Bl6 cells at 9 to 12 MBq, iv after 1 hr by PET analysis; type: ADME, organism-based; in short: as §1
Lung [24] = experiment: Biodistribution in lung of C57BL/6J mouse harboring mouse B16-Bl6 cells at 9 to 12 MBq, iv after 3 hrs by PET analysis; type: ADME, organism-based; conditions: in vivo; in short: as §2
Nucleic Acid = experiment: Ratio of drug level in tumor to bone in C57BL/6J mouse harboring mouse B16-Bl6 cells at 9 to 12 MBq, iv after 1 hr by PET analysis; type: ADME, organism-based; conditions: in vivo; in short: as §1

A Drug uptake (Stomach [1]) of 2.81 % ID/g, a Ratio (Mus musculus [2]) of 14.46 and a Drug uptake (Mus musculus [3]) of 7.27 % ID/g were found for CCN(CCNC(=O)c1cnc2cc(I)ccc2n1)CCOCCOCCOCC[18F] in this work. The Kp at 3 h [4] was 14.4, the Drug uptake (Stomach [5]) was 4.41 % ID/g and the Drug uptake (Kidney [6]) was 2.18 % ID/g. It also gave a Drug uptake (Mus musculus [7]) of 18.36 % ID/g, a Drug uptake (Kidney [8]) of 2.19 % ID/g and a Drug uptake (Bone) of 1.98 % ID/g. It also gave a Drug uptake (Muscle tissue) of 0.92 % ID/g, a remaining at 6 h [9] greater than 99% and a Drug uptake (Mus musculus [10]) of 6.05 % ID/g. It also gave a Ratio (Mus musculus [11]) of 7.13, a Drug uptake (Mus musculus [12]) of 13.07 % ID/g and a Drug uptake (Liver) of 2.56 % ID/g. It also gave a Drug uptake (Mus musculus [13]) of 4.28 % ID/g, a Drug uptake (Zone of skin [14]) of 1.51 % ID/g and a Drug uptake (Mus musculus [15]) of 18.17 % ID/g. For the same compound, the Ratio [16] was 7.65, the Drug uptake (Lung [17]) was 1.86 % ID/g and the Drug uptake (Blood [18]) was 1.12 % ID/g. For the same compound, the Drug uptake (Zone of skin [19]) was 1.44 % ID/g, the Drug uptake (Stomach [20]) was 2.48 % ID/g and the Drug uptake (Mus musculus [21]) was 10.5 % ID/g. For the same compound, the Drug uptake (Blood [22]) was 1.42 % ID/g, the Kp at 1 h [23] was 10.2 and the Drug uptake (Lung [24]) was 1.6 % ID/g. It also gave a Ratio (Nucleic Acid) of 10.11.

A Drug uptake (Stomach [1]) of 5.39 % ID/g, a Ratio (Mus musculus [2]) of 6.64 and a Drug uptake (Mus musculus [3]) of 6.37 % ID/g were found for CCN(CCNC(=O)c1cnc2cc(I)ccc2n1)CCOCCOCCOCCOCCOCCOCCOCC[18F] in this work. For the same compound, the Kp at 3 h [4] was 5.27, the Drug uptake (Stomach [5]) was 5.87 % ID/g and the Drug uptake (Kidney [6]) was 3.52 % ID/g. For the same compound, the Drug uptake (Mus musculus [7]) was 12.24 % ID/g, the Drug uptake (Kidney [8]) was 2.6 % ID/g and the Drug uptake (Bone) was 2.48 % ID/g. It also gave a Drug uptake (Muscle tissue) of 1.04 % ID/g, a remaining at 6 h [9] greater than 99% and a Drug uptake (Mus musculus [10]) of 8.14 % ID/g. The Ratio (Mus musculus [11]) was 2.75, the Drug uptake (Mus musculus [12]) was 5.81 % ID/g and the Drug uptake (Liver) was 2.02 % ID/g. It also gave a Drug uptake (Mus musculus [13]) of 19.51 % ID/g, a Drug uptake (Zone of skin [14]) of 0.94 % ID/g and a Drug uptake (Mus musculus [15]) of 12.1 % ID/g. The Ratio [16] was 2.67, the Drug uptake (Lung [17]) was 1.75 % ID/g and the Drug uptake (Blood [18]) was 1.37 % ID/g. The Drug uptake (Zone of skin [19]) was 1.22 % ID/g, the Drug uptake (Stomach [20]) was 7.35 % ID/g and the Drug uptake (Mus musculus [21]) was 5.53 % ID/g. The Drug uptake (Blood [22]) was 1.15 % ID/g, the Kp at 1 h [23] was 8.29 and the Drug uptake (Lung [24]) was 2.37 % ID/g. It also gave a Ratio (Nucleic Acid) of 5.35.
